Assay results as given in ChEMBL document CHEMBL1155016, “Locking the two ends of tetrapeptidic HTLV-I protease inhibitors inside the enzyme” (Bioorg Med Chem, 2008).
pIC50: −log10 of the molar value.

Key:
[1] = biological target: Protease (Human T-cell leukemia virus type I, UniProt Q82134, L40I); assay: Inhibition of HTLV1 protease L40I mutant
Outline: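 HTLV-I protease carrying the L40I substitution, which blocks autolysis and stabilises the enzyme; run by the group's earlier reported protocol; potency given as IC50 in nM.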

[2] = biological target: Protease (Human immunodeficiency virus 1) (UniProt Q9YQ12); assay: Inhibition of HIV1 protease at 50 nM
Protease (Human immunodeficiency virus 1), sequence (Q9YQ12 as listed by the source): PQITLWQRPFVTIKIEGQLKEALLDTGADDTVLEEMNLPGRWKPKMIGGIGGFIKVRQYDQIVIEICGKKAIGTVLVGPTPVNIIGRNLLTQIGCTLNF

Protease, sequence (Q82134 entry or part of it L40I): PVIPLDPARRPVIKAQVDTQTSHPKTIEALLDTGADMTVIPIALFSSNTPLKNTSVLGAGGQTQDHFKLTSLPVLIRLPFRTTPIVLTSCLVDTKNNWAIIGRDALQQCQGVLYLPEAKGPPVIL

Row | Compound | pIC50 [1] | inhibition [2] [%]
1 | CC(C)C(=O)N[C@H](C(=O)N[C@H](C(=O)N[C@@H](Cc1ccccc1)[C@H](O)C(=O)N1CSC(C)(C)[C@H]1C(=O)NC(C)C(C)(C)C)C(C)(C)C)c1ccccc1 (stereo partly specified) | 7.08 | > 98
2 | CCC(=O)N[C@H](C(=O)N[C@H](C(=O)N[C@@H](Cc1ccccc1)[C@H](O)C(=O)N1CSC(C)(C)[C@H]1C(=O)NC(C)C(C)(C)C)C(C)(C)C)c1ccccc1 (stereo partly specified) | 6.99 | > 98
3 | CC(C)CC(=O)N[C@H](C(=O)N[C@H](C(=O)N[C@@H](Cc1ccccc1)[C@H](O)C(=O)N1CSC(C)(C)[C@H]1C(=O)NC(C)C(C)C)C(C)(C)C)c1ccccc1 (stereo partly specified) | 6.97 | > 98
